Published values pooled from the literature.
Target: MAP/microtubule affinity-regulating kinase 3 (MARK3, Homo sapiens, UniProt P27448)

Compound | effect on | method | concentration | remaining binding [%]
CC(=O)Nc1c(C(C)=O)c(=O)n(C)c2nc(-c3ccc(Cl)cc3Cl)c(-c3ccc(Cl)cc3)cc12 | cell-free assay | competition with immobilised ligand | 1 µM | 100
c1cnn2ncc(-c3ccnc(N4CCC45COC5)n3)c2c1 | binding |  | 1 µM | 100
COc1cnc(Nc2cccc(S(N)(=O)=O)c2)nc1N1CCN(c2ccccc2)C(=O)C1 | binding | competition with immobilised ligand | 1 µM | 92
C[C@@H]1CN(c2ccc3ncc(-c4ccc5[nH]nc(C6CC6)c5c4)n3n2)C[C@H](C)O1 | binding | competition with immobilised ligand | 0.5 µM | 100
c1cncc(-c2cccc(Nc3nccc(NC4CCCCC4)n3)c2)c1 | binding | competition with immobilised ligand | 10 µM | 99
O=C(NCc1ncc(C(F)(F)F)cc1Cl)c1ccc2c(c1)C1(CCS(=O)(=O)CC1)[C@H](C1CC1)N2S(=O)(=O)c1ccc(F)cc1 | cell-free assay | competition with immobilised ligand | 1 µM | 89
O=C(c1ccc(Nc2ncc(Cl)c(-c3cc4ccccc4s3)n2)cc1)N1CCC(N2CCCC2)CC1 | binding | competition with immobilised ligand | 1 µM | 100
O=C(NCC1CCOCC1)c1n[nH]cc1NC(=O)c1c(F)cccc1F | binding | competition with immobilised ligand | 1 µM | 100
Cc1c(C(=O)O)cc(-c2ccc(C3CCNCC3)cc2)c2ccc(-c3ccc(C(F)(F)F)cc3)cc12 | binding | competition with immobilised ligand | 1 µM | 100
COc1ccnn2ncc(-c3ccnc(N(C)C)n3)c12 | binding |  | 1 µM | 44
CN(C)C(=O)Cn1cc(-c2nc([C@@](C)(c3ccc(-c4cnc(N)nc4)cc3)C3CC3)no2)cn1 | cell-free assay | competition with immobilised ligand | 1 µM | 99
O=C(c1ccc(Nc2ncc(Cl)c(-c3ccc(Cl)s3)n2)cc1)N1CCC(N2CCCC2)CC1 | binding | competition with immobilised ligand | 1 µM | 100
C[C@H]1CCN(c2nccc(-c3cnn4ncccc34)n2)C1 | binding |  | 1 µM | 92
O=C(Nc1cccnn1)N1CCC(=Cc2cccc(Oc3ccc(C(F)(F)F)cn3)c2)CC1 | cell-free assay | competition with immobilised ligand | 1 µM | 89
CN(c1nccc(-c2cnn3ncccc23)n1)C1CC1 | binding |  | 1 µM | 100
CCN1CCN(Cc2ccc(C(=O)Nc3ccc(C)c(Oc4ccc5c(c4)CC(=O)N5)c3)cc2C(F)(F)F)CC1 | binding | competition with immobilised ligand | 1 µM | 100
